Screens: PubChem BioAssay, several laboratories
XBP1 UPR activ – activators of adaptive arm of unfolded protein response (XBP1); CHO-XBP1 luciferase reporter, IRE1-XBP1 UPR activation, luminescence; percent of tunicamycin response, DMSO as zero; activation, % at 20 µM; actives 0.33% (n = 330,000); AID 463104;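 active = versus positive control, 20 µM dose yields 30% or more activation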;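 note: 100% = tunicamycin at 10 µg/mL and 0% = DMSO only wells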
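incubation = overnight seeding at 37 °C, 6 h compound treatment at 37 °C | assay system = CHO-XBP1 cells stably carrying IRE1-XBP1-driven luciferase reporter | input = 1000 cells per well | detection = luciferase luminescence | dosing = single point, 20 µM final compound, 1% DMSO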
CHOP inh – inhibitors of CHOP induction in ER stress response; AID 2732; CHO-K1 CHOP-promoter luciferase, tunicamycin-induced, 15-18 h; inhibition, % at 10 µM; actives 3.8% (n = 220,000);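 active = compounds that reduced the stress-induced luciferase reporter signal by more than about 70% of percent inhibition, limit read from the data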;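 note: 0% = tunicamycin plus vehicle and 100% = wells without tunicamycin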
CHOP UPR activ – apoptotic UPR (CHOP) activation; CHO-CHOP luciferase reporter, luminescence; percent of tunicamycin response over DMSO baseline; activation, % at 10 µM; actives 0.34% (n = 330,000);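 active = at 10 µM dose, activation of 40% or more, normalized to positive control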;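 note: 100% = tunicamycin at 10 µg/mL and 0% = DMSO alone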
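System: CHO CHOP reporter cells. Amount: 500 cells per well. Buffer or medium: F12 medium, 10% FBS. Compound dosing: one dose, 10 µM in 0.5% DMSO. Incubation: 6 h compound exposure at 37 °C after overnight seeding. Technique: Steady-Glo luciferase luminescence. Benchmarks: tunicamycin and DMSO controls.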
TbMetRS inhib – blocks T. brucei methionyl-tRNA synthetase activity; AID 624268; purified T. brucei MetRS, ATP depletion, Kinase-Glo luminescence; actives 0.4% (n = 360,000); inhibition, % at 11.9 µM;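 active = inhibition above a per-plate cutoff of the control wells' mean inhibition plus 3 SD, cut at about 5.5% in these data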;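 note: 0% = DMSO wells median and 100% = median of wells with control inhibitor compound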
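System: purified T. brucei MetRS enzyme / Detection: Kinase-Glo luciferase luminescence reporting remaining unconsumed ATP / Medium: HEPES buffer with MgCl2, KCl, DTT, spermine, BSA, pyrophosphatase / Replication: singlicate, one well per compound / Evaluation: percent inhibition relative to median high and low control wells / Schedule: 2 h aminoacylation at 25 °C after 15 min preincubation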
V-ATPase pH – regulators of yeast V-ATPase proton transport; S. cerevisiae, pHLuorin cytosolic pH fluorescence; response, % at 10 µM; actives 0.37% (n = 350,000); AID 504577; in the data active = response mostly above about 7.3%, no sharp cut-off; inactive = mostly below about 5.4%; note: actives read high
* hit, by the source's call. Many of the other results were omitted from the sample, so hits are more common in it than they were.

COC(=O)[C@]12CCCCC=C1N(Cc1ccc3c(c1)OCO3)C(=O)[C@H](CC(=O)NCC13CC4CC(CC(C4)C1)C3)C2 was read as TbMetRS inhib -1.
CC1=CC(=O)C2(C)C(C)=C(C)C12C (stereo not drawn) was read as TbMetRS inhib 0 and V-ATPase pH 0.
S=C(Nc1ccccc1Oc1ccccc1)Nc1cccc(Cl)c1Cl was read as CHOP inh 35, TbMetRS inhib 0 and V-ATPase pH -2.
Screening CCOC(=O)c1sc2nc(C(C)C)c3c(c2c1N)CC(C)(C)OC3 returned XBP1 UPR activ 0, CHOP inh 70*, CHOP UPR activ -4, TbMetRS inhib -1 and V-ATPase pH 0.
Screening CCOc1cc(N2CCOCC2)c(OCC)cc1NC(=O)c1ccc(S(=O)(=O)N2CC(C)OC(C)C2)cc1 (stereo not drawn) returned TbMetRS inhib 0 and V-ATPase pH 2.
Cc1cc(C)c(OCC(=O)NCC2CCCO2)c(C)c1 (stereo not drawn) was read as XBP1 UPR activ -1, CHOP inh 7, CHOP UPR activ 1, TbMetRS inhib 0 and V-ATPase pH 3.
Screening COc1ccc(C(=O)Cn2c(C(C)=O)nc3ccccc32)cc1 returned TbMetRS inhib 0 and V-ATPase pH 4.
